{
  "source": "ChEMBL document CHEMBL3774351",
  "about": "“Three stories on Eph kinase inhibitors: From in silico discovery to in vivo validation” (Eur J Med Chem, 2016)",
  "key": {"[1]": {"system": "Mus musculus", "assay": "Toxicity in nude mouse xenografted with human MDA-MB-231 cells assessed as reduction in body weight at 50 mg/kg, bid administered for 21 days measured during the treatment period", "type": "organism-based", "set-up": "scale not given: the % may be the effect or the level left", "conditions": "in vivo, 504 h", "method_in_brief": "(§1)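 MDA-MB-231 xenografts in nude mice, treatment started at median tumor volume 108 mm3. Oral gavage of 50 mg/kg twice daily (100 mg/kg/day) for 21 days versus vehicle cohort, 9 animals per cohort. Median tumor volume followed over time. Mean body weight monitored through the treatment period.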"}, "[2]": {"system": "HUVEC", "assay": "Antiangiogenic activity in HUVEC assessed as inhibition of VEGF-A-induced angiogenic sprouting by spheroid-based sprouting assay", "conditions": "Homo sapiens"}, "[3]": {"system": "Mus musculus", "assay": "AUClast in CD-1 (ICR) mouse at 1 mg/kg, iv", "type": "ADME, organism-based", "set-up": "dose 1 mg/kg, route intravenous, time 0 - last", "conditions": "in vivo"}, "[4]": {"system": "MDA-MB-231", "assay": "Antitumor activity against human MDA-MB-231 cells xenografted in nude mouse assessed as tumor growth inhibition at 50 mg/kg, bid administered for 21 days relative to control", "type": "functional", "conditions": "MDA-MB-231, 504 h", "method_in_brief": "as §1"}, "[5]": {"target": "T1, Ephrin type-B receptor 4 (Homo sapiens, UniProt P54760)", "T1 sequence (P54760 whole entry)": "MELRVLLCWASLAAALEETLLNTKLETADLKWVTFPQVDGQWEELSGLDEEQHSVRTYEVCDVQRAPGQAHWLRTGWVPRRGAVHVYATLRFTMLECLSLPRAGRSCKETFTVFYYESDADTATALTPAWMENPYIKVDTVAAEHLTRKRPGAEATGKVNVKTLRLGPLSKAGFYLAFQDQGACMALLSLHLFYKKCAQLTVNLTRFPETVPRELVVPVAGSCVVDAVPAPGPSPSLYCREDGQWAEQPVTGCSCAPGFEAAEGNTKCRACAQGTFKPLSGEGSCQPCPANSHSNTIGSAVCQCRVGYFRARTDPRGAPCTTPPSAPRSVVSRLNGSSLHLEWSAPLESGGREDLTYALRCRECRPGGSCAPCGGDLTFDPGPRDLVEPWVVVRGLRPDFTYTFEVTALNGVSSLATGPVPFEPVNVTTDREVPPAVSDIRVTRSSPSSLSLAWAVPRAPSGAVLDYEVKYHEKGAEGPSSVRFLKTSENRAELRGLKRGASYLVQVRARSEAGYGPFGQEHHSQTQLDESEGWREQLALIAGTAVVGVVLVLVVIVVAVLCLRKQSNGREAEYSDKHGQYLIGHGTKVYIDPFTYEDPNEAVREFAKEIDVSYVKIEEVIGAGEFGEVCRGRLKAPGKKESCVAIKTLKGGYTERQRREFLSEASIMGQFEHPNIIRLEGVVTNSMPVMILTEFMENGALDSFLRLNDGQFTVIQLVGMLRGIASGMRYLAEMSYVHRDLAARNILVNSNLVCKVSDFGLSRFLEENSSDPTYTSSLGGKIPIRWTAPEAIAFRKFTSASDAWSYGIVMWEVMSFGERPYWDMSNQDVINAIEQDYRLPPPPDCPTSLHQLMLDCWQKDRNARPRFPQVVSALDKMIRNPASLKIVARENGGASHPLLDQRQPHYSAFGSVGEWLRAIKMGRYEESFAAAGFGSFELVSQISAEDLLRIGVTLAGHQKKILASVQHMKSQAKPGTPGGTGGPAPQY", "assay": "Inhibition of N-terminal GST-fused His6-tagged human recombinant EphB4", "method_in_brief": "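EphB4 FRET enzymatic assay measuring inhibition of phosphorylation of a synthetic substrate, with ATP at Km.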"}, "[6]": {"system": "HUVEC", "assay": "Antiangiogenic activity in HUVEC assessed as reduction in branching points after 15 hrs by matrigel assay", "type": "functional, cell-based", "conditions": "Homo sapiens", "method_in_brief": "(§2)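 HUVEC seeded on Matrigel and incubated with compound for 15 h. Tube length, total branching points and total loops quantified against untreated control cells. Dose-response curves used to derive IC50 for each read-out. Measurements done at least in triplicate, SEM shown.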"}, "[7]": {"system": "HUVEC", "assay": "Antiangiogenic activity in HUVEC assessed as reduction in number of loops at 1 uM after 15 hrs by matrigel assay", "type": "functional", "conditions": "Homo sapiens"}, "[8]": {"system": "HUVEC", "assay": "Antiangiogenic activity in HUVEC assessed as reduction in branching points at 1 uM after 15 hrs by matrigel assay", "type": "functional", "conditions": "Homo sapiens"}, "[9]": {"system": "HUVEC", "assay": "Antiangiogenic activity in HUVEC assessed as reduction in number of loops after 15 hrs by matrigel assay", "type": "functional, cell-based", "conditions": "Homo sapiens", "method_in_brief": "as §2"}, "[10]": {"system": "HUVEC", "assay": "Antiangiogenic activity in HUVEC assessed as reduction in tube length after 15 hrs by matrigel assay", "type": "functional, cell-based", "conditions": "Homo sapiens", "method_in_brief": "as §2"}, "[11]": {"assay": "Half life in human liver microsomes at 0.1 uM up to 60 mins by HPLC-MS/MS analysis"}},
  "data": [
    {"smiles": "Cc1ccc(O)cc1-n1c(N)c(C(N)=O)c2nc3ccccc3nc21", "values": [
      {"measurement": "Activity", "setting": "[1]", "value": "<= 16%"},
      {"measurement": "IC50", "setting": "[2]", "value": 1.5, "unit": "µM"},
      {"measurement": "AUClast", "setting": "[3]", "value": 0.039, "unit": "µg·h/mL"},
      {"measurement": "inhibition in vivo at 50 mg/kg", "setting": "[4]", "value": 80, "unit": "%"}
    ]},
    {"smiles": "COc1cccc(-n2c(N)c(C(N)=O)c3nc4ccccc4nc32)c1", "values": [
      {"measurement": "IC50", "setting": "[5]", "value": 0.3, "unit": "µM"}
    ]},
    {"smiles": "COc1ccccc1-n1c(-c2ccc(O)cc2C)cn2c3c(=O)[nH]c(=O)n(C)c3nc12", "values": [
      {"measurement": "IC50", "setting": "[6]", "value": 0.191, "unit": "µM"},
      {"measurement": "inhibition at 1 µM", "setting": "[7]", "value": 97, "unit": "%"},
      {"measurement": "inhibition at 1 µM", "setting": "[8]", "value": 87, "unit": "%"},
      {"measurement": "IC50", "setting": "[9]", "value": 0.071, "unit": "µM"},
      {"measurement": "IC50", "setting": "[10]", "value": 1.7, "unit": "µM"}
    ]},
    {"smiles": "CC(C)NCC(O)COc1cccc2ccccc12", "note": "(stereo unspecified) [PROPRANOLOL]", "values": [
      {"measurement": "half-life at 1 h, 0.1 µM", "setting": "[11]", "value": "> 1", "unit": "h"}
    ]}
  ]
}
